Assay outcomes: PubChem BioAssay, Sanford-Burnham Center for Chemical Genomics
Apaf1 activ – activates human Apaf-1 apoptosome; O14727; Apaf-1 apoptosome caspase-3 activation, DEVD-Rh110 fluorescence; stronger effect = lower value; activity change, negative = activation, % at 20 µM; 330,000 tested, 0.31% active;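 active = activity change at or below -40% at 20 µM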
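System: Reconstituted apoptosome of Apaf-1, cytochrome c, caspase-9, procaspase-3 | Reagent: dATP, cytochrome c, and (Z-DEVD)2-Rh110 caspase-3 substrate | Times: 30 min compound preincubation and 50 min reaction, both room temperature | Detection: Caspase-3-released Rh110 fluorescence, 540 nm emission, 480 nm excitation | Measure: Caspase-3 activity via Apaf-1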
Rh110 interf act – Rh110 signal interference in Apaf-1 activator counter-screen; shares compounds with Apaf1 activ; Rh110 fluorescence interference, quenched caspase reaction, Ex480/Em540; fluorescence interference (activity change), % at 20 µM, hits read low; 980 tested, under 10 active;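 active = mean activity change at or below -40% when tested at 20 µM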
Apaf-1 act conf – confirmation of human Apaf-1 activators; activity change, negative = activation, % at 20 µM; reconstituted apoptosome caspase-3 activity, DEVD-Rh110 fluorescence; stronger effect = lower value; shares compounds with Apaf1 activ; 980 tested, 5% active;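 active = mean activity change at or below -40%, meaning activation of 40% or more, at 20 µM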
Fluor interf act – counter-screen for Apaf-1 activators: fluorescence interference, dose response | shares compounds with Apaf1 activ | fluorescence interference counterscreen, Apaf-1 activator assay | EC50, µM | 55 tested, under 10 active; call rule not given here
A number is an active result; - = inactive; . = no result shown. These entries were drawn from the full list.

SMILES | Apaf1 activ | Rh110 interf act | Apaf-1 act conf | others
CC(C)N1CCc2c(sc(NC(=O)c3ccc(S(=O)(=O)N4CCc5ccccc54)cc3)c2C(N)=O)C1 | - | . | .
CCc1ccc(N=C2NC(=O)/C(=C/c3cc(Br)c(OCC(=O)O)c(OC)c3)S2)cc1 | -99 | - | -67 | Fluor interf act=-
CCN(CC)CCn1c(SCC(=O)Nc2ccc3c(c2)CCC3)nc2ccccc2c1=O | - | . | .
COc1ccccc1N1CCN(C(c2cccs2)C(C)NS(=O)(=O)c2ccccc2)CC1 (centres undefined) | - | . | .
CCOC(=O)C1CCN(c2cc3c(cc2NC(=O)c2ccccc2OCC)n(C)c(=O)n3C)CC1 | - | . | .
COc1cc(C(=O)NC(C)c2ccc(-n3ccnc3)cc2)cc(OC)c1C (centres undefined) | - | . | .
CN(C)CCN(C(=O)c1cccc2ccccc12)c1nc2cc3c(cc2s1)OCO3 | - | . | .
CNC(=O)c1[nH]cnc1C(=O)Nc1ccc(C)cc1 | -205 | - | -
CC1(C)Cc2ccccc2C2=NNC(=O)C2=N1 | - | . | .
Cc1cc(SCC2=NNC(=O)C2)c(Cl)cc1Cl | - | . | .
CN(C)c1cc(N/N=C/c2ccccc2C(F)(F)F)nc(N(C)C)n1 | - | . | .
O=C1C(Cl)=C(NC(=O)c2ccccc2)C(=O)C(Cl)=C1NC(=O)c1ccccc1 | - | . | .
COc1ccc2c(-c3ccc(OCCN4CCCCC4)cc3)c(-c3ccccc3OC)sc2c1 | - | . | .
O=C(N/N=C\c1ccc(-c2ccccc2[N+](=O)[O-])o1)C1COc2cc3ccccc3cc2O1 (centres undefined) | - | . | .
N#C/C(=N/Nc1ccccc1[N+](=O)[O-])C(N)=S | -40 | - | -
Cc1cc(N2CCCC2)ccc1NC(=O)COc1ccccc1 | - | . | .
COC(=O)C1=C(C)N(Cc2ccccc2)C(=NCCc2c[nH]c3ccccc23)N[C@H]1c1ccccc1 | - | . | .
Cc1ccc(C)c(S(=O)(=O)NCc2ccc(C(=O)N3CCOCC3)cc2)c1 | -47 | - | -
Cc1ccc(NC(=O)Nc2nnc(CSCCOc3ccc(Cl)cc3)s2)cc1 | -253 | - | -
COc1ccc([N+](=O)[O-])cc1NC1C2CC3CC(C2)CC1C3 (centres undefined) | -522 | - | -
CC(C)CCn1c(N)c(S(=O)(=O)c2cccs2)c2nc3ccccc3nc21 | - | . | .
CC1(OC(=O)C2CCCC2)C(=O)C=C2C=C(c3ccsc3)N(CCCCO)C=C2C1=O (centres undefined) | - | . | .
O=C1C(=O)c2c(C(=O)c3ccccc3)coc2-c2ccccc21 | - | . | .
CC(=O)c1cccc(-c2ccc3c(=O)[nH]c(Nc4ccccc4)cc3c2)c1 | - | . | . | Fluor interf act=-
Cc1ccc(NC(=O)CC(C)N2CCCC2)cc1 (centres undefined) | -79 | - | -
SMILES | Apaf1 activ | Rh110 interf act | Apaf-1 act conf | others
COc1ccc(N2CC(C(=O)N/N=C/c3cc([N+](=O)[O-])ccc3O)CC2=O)cc1 (centres undefined) | -318 | - | -
C#CCOCCOCCOCCNc1nc(N2CCN(C(=O)CCCCCCCCCCNC(=O)[C@@H](CCSC)n3cc(CCO)nn3)CC2)nc(N2CCN(C(=O)CCCCCCCCCCNC(=O)[C@H](CCC(=O)O)n3cc(CCCCCN)nn3)CC2)n1 | - | . | .
S=C(Nc1ccc(Cl)cc1)Nc1cccc2cnccc12 | - | . | .
CCN(CC)CCNC(=O)c1ccc2c(c1NCCO)C(=O)c1ccccc1C2=O | - | . | .
COc1ccc2c(c1)c(/C=N/Nc1nc3ccccc3[nH]1)c(C)n2C | - | . | .
CC1CN(CCC(=O)Nc2ccc3c(c2)CCC3)CC(C)O1 (centres undefined) | -85 | - | -
COCCNc1nc(C)cc(-c2cc(C(=O)Nc3ccccc3)on2)n1 | -53 | - | -
COC(=O)CCC(=O)OC1(C)C(=O)C2=CN(C3CC3)C(c3ccc(OC)cc3)=CC2=C(Br)C1=O (centres undefined) | - | . | .
Cc1cccc(NC(=S)Nc2cccc3ccccc23)c1 | - | . | .
O=C1C2(CCCC13COC(c1ccc(O)cc1)OC3)COC(c1ccc(O)cc1)OC2 (centres undefined) | -127 | - | -60 | Fluor interf act=-
CCN(Cc1ccccc1)S(=O)(=O)c1ccc(C(=O)N(CCCN(C)C)c2nc3cc(C)cc(C)c3s2)cc1 | - | . | .
CN(C)CCCNC(=O)C[C@H]1C[C@H](C(=O)N2CCOCC2)[C@@]2(CCC3CCCC3)c3[nH]c4cc(-c5ccco5)ccc4c3CCN2C1=O | - | . | .
C#CCOCCOCCOCCNc1nc(N2CCN(C(=O)[C@H](Cc3cc4ccccc4[nH]3)n3cc([C@@H](N)C(C)CC)nn3)CC2)nc(N2CCN(C(=O)[C@H](CCCCN)n3cc([C@@H](N)CC(C)C)nn3)CC2)n1 (some centres undefined) | - | . | .
COc1cc(OC)c2c(-c3ccccc3)cc(=O)oc2c1C(CCN1CCCCC1)c1ccc(N(C)C)cc1 (centres undefined) | - | . | .
CCOc1ccc(NC(=O)CN(C)C(=O)c2ccccc2OCc2c(C)noc2C)cc1OCC | - | . | .
C#CCOCCOCCOCCNc1nc(N2CCN(C(=O)CCCCCCCCCCNC(=O)[C@@H](CCC(=O)O)n3cc(CCCCCN)nn3)CC2)nc(N2CCN(C(=O)CCCCCCCCCCNC(=O)[C@H](CO)n3cc(CCCCCN)nn3)CC2)n1 | - | . | .
Cc1ccc(CNC(=O)CN(C)S(=O)(=O)c2cnc[nH]2)cc1 | -237 | - | -
COC(=O)c1cccnc1-n1c(=O)c2cccnc2n(Cc2cccc([N+](=O)[O-])c2)c1=O | -65 | - | -
CCCCCC(=O)Nc1ccc(N2CCN(S(C)(=O)=O)CC2)cc1 | -523 | - | -
O=C(/C=C/c1cc[n+](CC(=O)c2ccc3cccc4c3c2CC4)cc1)c1ccc2cccc3c2c1CC3 | - | . | .
